Experimental data pooled from the literature.
Lines come from different studies, so protocols differ.
Target: PAS domain-containing serine/threonine-protein kinase (PASK, Homo sapiens, UniProt Q96RG2)

The inhibition of `Cc1ncc([N+](=O)[O-])n1C(=NO)c1ccccc1C(F)(F)F` is reported as 11.2% (enzyme activity; inhibitor; 10 µM).
`CC/C(=N\NC(=O)NCc1cccc(O)c1)c1ccc(O)c(C)c1O` has an inhibition of -0.2% (enzyme activity; inhibitor; 0.1 µM).
For `COc1cc(Cl)c(C(=O)N[C@@H](CN[C@H]2CC[C@@H](N)CC2)Cc2ccc(C#N)cc2)cc1-c1ccc(CN[C@H](C)c2ccc(C)cc2)o1`, the remaining activity was 72% (enzyme activity; inhibitor; 1 µM).
`COc1cc2ncnc(Nc3ccc(Oc4ccccc4)c(C)c3C)c2cc1OC` has an inhibition of 6% (enzyme activity; inhibitor; 1 µM).
`CCN(CC)CCNC(=O)c1c(C)[nH]c(/C=C2\C(=O)Nc3ccc(F)cc32)c1C` has an inhibition of -5% (enzyme activity; inhibitor; 0.3 µM).
For `Cc1sc(C(=O)NC2COC2)cc1-n1cc(NC(=O)Nc2c(F)cccc2Cl)cn1`, the remaining activity was 96.1% (enzyme activity; inhibitor; 10 µM).
`N#CCCc1ccc2c(c1)-c1[nH]c3ccc([N+](=O)[O-])cc3c1CC(=O)N2` gave a remaining signal of 96.9% (cell-free assay; 0.5 µM).
With `Cc1cnc(NC2CCOCC2)nc1-n1cnc(C(=O)NC(CN)c2cc(F)cc(Cl)c2)c1` (centres unmarked) the remaining activity was 96% (enzyme activity; inhibitor; radiometric; 1 µM).
`Cc1ccc(Nc2nccc(N(C)c3ccc4c(C)n(C)nc4c3)n2)cc1S(N)(=O)=O` gave an inhibition of 1% (enzyme activity; inhibitor; 10 µM).
With `CCCOc1ccc(OC)c(F)c1C(=O)c1ccc(C(=O)N[C@@H]2CNC[C@H]2NC(=O)c2ccc3[nH]ncc3c2)cc1` the remaining activity was 6% (enzyme activity; inhibitor; 10 µM).
For `CC(C)(O)[C@H]1CC[C@H](Nc2ccc3ncc(-c4cccc(C(F)(F)F)c4)n3n2)CC1`, the remaining activity was 92.3% (enzyme activity; inhibitor; 1 µM).
`CC(C)(C)c1nc2c(s1)c1nc(N)ncc1c1ccc(NS(=O)(=O)c3c(F)cccc3F)c(F)c12` gave a remaining activity of 99% (enzyme activity; inhibitor; radiometric; 1 µM).
With `CNC(=O)c1cc(Oc2ccc(NC(=O)Nc3ccc(Cl)c(C(F)(F)F)c3)cc2)ccn1` the inhibition was -6% (enzyme activity; inhibitor; 0.3 µM).
With `Cc1cc(NC(=O)c2cccc3cc(-c4cccc5[nH]nc(N)c45)ccc23)ccc1F` the activity vs control was 89% (enzyme activity; inhibitor; 0.1 µM).
